From ChEMBL document CHEMBL1128722, “Mechanism-based isocoumarin inhibitors for human leukocyte elastase. Effect of the 7-amino substituent and 3-alkoxy group in 3-alkoxy-7-amino-4-chloroisocoumarins on inhibitory potency” (J Med Chem, 1995) come the findings set out here.

Molecules are shown by their SMILES. The source made the active and inactive calls. Where only a bound is given, the exact number is not on record here.

Test system in the first data set: not listed separately
In words: Half-life for hydrolysis was determined from kinetic constant. In kind it is ADME.
Conditions: not given
An outline of the steps:
(§1)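 Spontaneous hydrolysis in 0.1 M HEPES, 0.5 M NaCl, pH 7.5, 10% v/v DMSO final, 25 °C. Inhibitor added from 2.9–5.0 mM DMSO stock. Ring opening followed as absorbance decrease at 385 nm (ε385 = 3300 M⁻¹ cm⁻¹). Half-life from the first-order rate. Two determinations, standard errors ±15% or less.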
For `CCOc1oc(=O)c2cc(N)ccc2c1Cl`, the half-life – broadly, the time needed for the level to fall by half in the phase considered – is 216 min.

`Nc1ccc2c(Cl)c(OCCBr)oc(=O)c2c1` gave a half-life of 144 min.

The compound `Nc1ccc2c(Cl)c(OCCCBr)oc(=O)c2c1` had a half-life of 192 min.

The compound `CCCOc1oc(=O)c2cc(N)ccc2c1Cl` had a half-life of 276 min.

The target of a further data set is T1, Cathepsin G (Homo sapiens) (UniProt P08311).
T1 sequence (whole entry): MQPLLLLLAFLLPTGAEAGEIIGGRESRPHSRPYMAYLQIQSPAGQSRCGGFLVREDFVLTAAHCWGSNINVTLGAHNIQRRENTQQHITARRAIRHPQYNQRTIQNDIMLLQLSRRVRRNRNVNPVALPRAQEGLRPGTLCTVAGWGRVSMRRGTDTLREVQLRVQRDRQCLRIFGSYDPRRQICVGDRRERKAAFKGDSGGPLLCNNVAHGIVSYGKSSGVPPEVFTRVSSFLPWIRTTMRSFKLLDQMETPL
The data set is described as follows: The second order inactivation rate constant was expressed as inhibition of cathepsin G (Cat G).Inhibitor concentrations were 35-710 uM.
Conditions: not given
The gist of the method: (§2)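 Kitz–Wilson incubation method. Enzyme was preincubated with inhibitor (added in DMSO) in 0.1 M HEPES, 0.5 M NaCl, pH 7.5, at 25 °C. Aliquots were taken over time and diluted into pNA substrate: HLE MeO-Suc-Ala-Ala-Pro-Val-pNA (0.2–0.5 mM), PPE Suc-Ala-Ala-Ala-pNA, ChT and Cat G Suc-Val-Pro-Phe-pNA (0.4–0.5 mM). Release was read at 410 nm. kobs/[I] from ln(v0/vt) vs time. Mean of two determinations. Fast rates measured with equimolar inhibitor and enzyme.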
On to `Nc1ccc2c(Cl)c(OCCCBr)oc(=O)c2c1`, for which the K obs / 1 came out at 210 M⁻¹ s⁻¹.

For a further data set, the target named is T1, Cathepsin G (Homo sapiens). The data set is described as follows: Inhibition of cathepsin G at 35-710 uM.
Conditions: not given
The gist of the method:
as §2
Consider `Nc1ccc2c(Cl)c(OCCBr)oc(=O)c2c1`, for which the K obs / 1 is 410 M⁻¹ s⁻¹.

A further data set has as its target T1, Cathepsin G (Homo sapiens). In words: The second order inactivation rate constant was expressed as inhibition of cathepsin G(Cat G).Inhibitor concentrations were 35-710 uM; No inhibition.
Conditions: not given
An outline of the steps: as §2
Consider `O=C(Nc1ccccc1)Nc1ccc2c(Cl)c(OCCBr)oc(=O)c2c1`, for which the “K obs / 1” value was “inactive”.

Consider `O=C(CCc1ccccc1)Nc1ccc2c(Cl)c(OCCCBr)oc(=O)c2c1`, for which the “K obs / 1” value was “inactive”.

Regarding `CC(C)(C)OC(=O)N[C@@H](Cc1ccccc1)C(=O)Nc1ccc2c(Cl)c(OCCCBr)oc(=O)c2c1`, the “K obs / 1” value was “inactive”.

`CC(C)(C)OC(=O)N[C@H](Cc1ccccc1)C(=O)Nc1ccc2c(Cl)c(OCCCBr)oc(=O)c2c1`: the “K obs / 1” value was “inactive”.

The target of another data set is Chymotrypsinogen A (Bos taurus) (UniProt P00766). In words: The second order inactivation rate constant was expressed as inhibition of chymotrypsin (ChT).Inhibitor concentrations were 1.7-58 uM;No inhibition.
Conditions: not given
The gist of the method: as §2
As to `O=C(CCC(=O)OCc1ccccc1)Nc1ccc2c(Cl)c(OCCBr)oc(=O)c2c1`, the “K obs / 1” value was “inactive”.

The target is the same in the next data set. The data set is described as follows: The second order inactivation rate constant was expressed as inhibition of chymotrypsin (ChT).Inhibitor concentrations were 360-570 uM.
Conditions: not given
An outline of the steps: as §2
`COc1oc(=O)c2cc(NC(=O)[C@H](Cc3ccccc3)NC(=O)c3ccccc3)ccc2c1Cl` registered a k obs / 1 of 55 M⁻¹ s⁻¹.

With `COc1oc(=O)c2cc(NC(=O)CBr)ccc2c1Cl`, the K obs / 1 was 350 M⁻¹ s⁻¹.

A further data set addresses T2, Neutrophil elastase (Homo sapiens) (UniProt P08246).
T2 sequence (whole entry): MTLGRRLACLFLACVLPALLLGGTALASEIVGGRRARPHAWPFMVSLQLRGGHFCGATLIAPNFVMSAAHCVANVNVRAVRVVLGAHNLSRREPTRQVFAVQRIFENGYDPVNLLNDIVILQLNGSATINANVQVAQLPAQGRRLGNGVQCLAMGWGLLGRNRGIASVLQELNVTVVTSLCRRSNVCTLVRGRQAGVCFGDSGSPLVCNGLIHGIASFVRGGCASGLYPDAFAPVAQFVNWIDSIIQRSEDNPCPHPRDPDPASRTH
The data set is described as follows: Second order inactivation rate constant for inhibition of human leukocyte elastase.
Conditions: not given
The gist of the method: as §2
Turning to `CCOc1oc(=O)c2cc(N)ccc2c1Cl`, the k obs / 1 turned out to be 9400 M⁻¹ s⁻¹.

`Nc1ccc2c(Cl)c(OCCCBr)oc(=O)c2c1` yielded a k obs / 1 of 4000 M⁻¹ s⁻¹.

For the compound `CCCOc1oc(=O)c2cc(N)ccc2c1Cl`, the k obs / 1 was determined as 54000 M⁻¹ s⁻¹.

A further data set concerns the target T2, Neutrophil elastase (Homo sapiens). In words: The second order inactivation rate constant expressed as inhibition of human leukocyte elastase (HLE). Inhibitor concentrations were 0.07-710 uM.
Conditions: not given
The gist of the method: as §2
Compound `O=C(Nc1ccccc1)Nc1ccc2c(Cl)c(OCCBr)oc(=O)c2c1` had a K obs / 1 of 1.2e+06 M⁻¹ s⁻¹.

On to `O=C(CCC(=O)OCc1ccccc1)Nc1ccc2c(Cl)c(OCCBr)oc(=O)c2c1`, for which the K obs / 1 is 3210 M⁻¹ s⁻¹.

`CC(C)(C)OC(=O)N[C@@H](Cc1ccccc1)C(=O)Nc1ccc2c(Cl)c(OCCCBr)oc(=O)c2c1` displayed a K obs / 1 of 1320 M⁻¹ s⁻¹.

As to `Nc1ccc2c(Cl)c(OCCCBr)oc(=O)c2c1`, the K obs / 1 was found to be 4000 M⁻¹ s⁻¹.

`CC(C)(C)OC(=O)N[C@H](Cc1ccccc1)C(=O)Nc1ccc2c(Cl)c(OCCCBr)oc(=O)c2c1` gave a K obs / 1 of 1480 M⁻¹ s⁻¹.

The next data set shares this target. The data set is described as follows: The second order inactivation rate constant was expressed as inhibition of human leukocyte elastase (HLE). Inhibitor concentrations were 0.4-4 uM.
Conditions: not given
The gist of the method:
as §2
As to `COc1oc(=O)c2cc(NC(=O)[C@H](Cc3ccccc3)NC(=O)c3ccccc3)ccc2c1Cl`, the k obs / 1 was 180000 M⁻¹ s⁻¹.

As to `COc1oc(=O)c2cc(NC(=O)CBr)ccc2c1Cl`, the K obs / 1 is 39000 M⁻¹ s⁻¹.

Another data set shares this target. The data set is described as follows: The second order inactivation rate constant was expressed as inhibition of human leukocyte elastase.
Conditions: not given
The gist of the method:
as §2
Compound `Nc1ccc2c(Cl)c(OCCBr)oc(=O)c2c1` registered a K obs / 1 of 200000 M⁻¹ s⁻¹.

For the next data set the target is unchanged. In words: Inhibition of human leukocyte elastase.
Conditions: not given
An outline of the steps:
as §2
Take `CCOc1oc(=O)c2cc(N)ccc2c1Cl`: the [I] was 4 µM.

For the compound `Nc1ccc2c(Cl)c(OCCBr)oc(=O)c2c1`, the [I] amounted to 0.07 µM.

`Nc1ccc2c(Cl)c(OCCCBr)oc(=O)c2c1`: the [I] came out at 3.4 µM.

As to `CCCOc1oc(=O)c2cc(N)ccc2c1Cl`, the [I] was determined as 2.6 µM.

Another data set addresses T3, Chymotrypsin-like elastase family member 2A (Sus scrofa) (UniProt P08419).
T3 sequence (whole entry): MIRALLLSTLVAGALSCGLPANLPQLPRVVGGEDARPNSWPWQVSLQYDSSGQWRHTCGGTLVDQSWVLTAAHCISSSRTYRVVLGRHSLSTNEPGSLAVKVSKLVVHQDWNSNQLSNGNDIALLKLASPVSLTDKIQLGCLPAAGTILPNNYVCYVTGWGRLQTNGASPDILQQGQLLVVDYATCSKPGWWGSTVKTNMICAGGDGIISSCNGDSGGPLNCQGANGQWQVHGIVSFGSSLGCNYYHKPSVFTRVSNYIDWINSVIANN
The data set is described as follows: The second order inactivation rate constant was expressed as inhibition of porcine pancreatic elastase (PPE).Inhibitor concentrations were 0.04-2.0 uM;No inhibition. The note with it: in the assay text read “0.04-2.0 mM” for “0.04-2.0 uM”. An outline of the steps:
as §2
As to `O=C(CCC(=O)OCc1ccccc1)Nc1ccc2c(Cl)c(OCCBr)oc(=O)c2c1`, the “K obs / 1” value was “inactive”.

A further data set has as its target T3, Chymotrypsin-like elastase family member 2A (Sus scrofa). The data set is described as follows: The second order inactivation rate constant was expressed as inhibition of porcine pancreatic elastase (PPE).Inhibitor concentrations were 2-600 uM.
Conditions: not given
The gist of the method: as §2
On to `COc1oc(=O)c2cc(NC(=O)[C@H](Cc3ccccc3)NC(=O)c3ccccc3)ccc2c1Cl`, for which the k obs / 1 was found to be 530 M⁻¹ s⁻¹.

As to `COc1oc(=O)c2cc(NC(=O)CBr)ccc2c1Cl`, the K obs / 1 is 3500 M⁻¹ s⁻¹.

The next data set has the same target. The data set is described as follows: Percent activity regained after 17h of incubation with hydroxylamine (Non-preincubated PPE).
Conditions: not given
An outline of the steps:
(§3)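 Without preincubation, hydroxylamine was added immediately after inhibition at [I]/PPE 200:1, and activity was read after 17 h. With preincubation, the 1:1 [I]/PPE complex stood 20 h at room temperature in buffer before hydroxylamine was added. Activity read at 1–17 h.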
Compound `COc1oc(=O)c2cc(NC(=O)[C@H](Cc3ccccc3)NC(=O)c3ccccc3)ccc2c1Cl` showed an Activity regained of 91%.

A further data set has the same target. The data set is described as follows: Percent activity regained after 20h of pre-incubation before addition of hydroxylamine (Preincubated Pancreatic elastase).
Conditions: not given
An outline of the steps: as §3
Regarding `COc1oc(=O)c2cc(NC(=O)[C@H](Cc3ccccc3)NC(=O)c3ccccc3)ccc2c1Cl`, the Activity regained stood at 31%.

Test system in a further data set: not listed separately
In words: Half-life for hydrolysis of compound was determined from kinetic constant. In kind it is ADME.
Conditions: not given
An outline of the steps: as §1
In turn, `COc1oc(=O)c2cc(NC(=O)[C@H](Cc3ccccc3)NC(=O)c3ccccc3)ccc2c1Cl` returned a half-life above 2880 min.

In the next data set the target is T3, Chymotrypsin-like elastase family member 2A (Sus scrofa). The data set is described as follows: The second order inactivation rate constant expressed as inhibition of porcine pancreatic elastase (PPE).Inhibitor concentrations were 0.04-2.0 mM.
Conditions: not given
For `O=C(Nc1ccccc1)Nc1ccc2c(Cl)c(OCCBr)oc(=O)c2c1`, the K obs / 1 came out at 36 M⁻¹ s⁻¹.

In turn, `Nc1ccc2c(Cl)c(OCCBr)oc(=O)c2c1` had a K obs / 1 of 1000 M⁻¹ s⁻¹.

`Nc1ccc2c(Cl)c(OCCCBr)oc(=O)c2c1` came in with a K obs / 1 of 10 M⁻¹ s⁻¹.
